“And” between values parts separate entries of the source, which are not always exact repeats. Identical values can stand only once. Like-named read-outs stand apart in the source and are kept apart here.
What was measured:
[1] = mouse; cited from earlier work
[2] = tested on: PBR; assay: PET imaging in monkeys; format: in vivo, rhesus monkey; settings: monkey
Outline: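 Male rhesus monkeys (11–15 kg) received an i.v. bolus of radioligand (2.76–5.80 mCi; 0.068–0.276 μg/kg) and were scanned up to 300 min. In pre-block, PBR ligand (3 mg/kg i.v.) was given 24 min before radioligand and imaging ran 120 min. In displacement, one monkey received 1.28 mCi, then 3 mg/kg i.v. at 60 min, with 240 min scanning. Uptake was given as %SUV. Images were co-registered with T1 1.5-T MRI.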

[3] = Emergence of radiometabolites in rat plasma, brain and urine in vivo
Outline: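 Four rats (277–623 g) were kept under 1.5% isoflurane in oxygen at 37 °C. Two received NCA radioligand i.v. (0.812 or 1.32 mCi; >1.39 Ci/μmol) and were killed at 30 or 95 min. Two received carrier-added radioligand (0.86 or 0.89 mCi; ~0.13 Ci/μmol; saline with 10% ethanol, 5% Tween 80), had 5 mL saline i.p. 30 min before, and were killed at 60 min with urine collected. Plasma was deproteinized. Brain was homogenized on ice in saline/acetonitrile plus water and centrifuged. Analysis was by radio-HPLC.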

[4] = Radiochemical stability of formulated radioligand; format: physicochemical; settings: formulated [^18F]9
[5] = Stability in sodium phosphate buffer; format: physicochemical; settings: sodium phosphate buffer (0.15 M, pH 7.4), room temperature
Outline: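 Radioligand was incubated in 0.15 M sodium phosphate buffer, pH 7.4, at room temperature for 2 h and analysed by HPLC.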

[6] = Plasma free fraction, monkey; format: in vitro ADME; settings: two monkeys, one value each (n = 9 and n = 3)
Outline: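 Radioligand was added to plasma and placed on a centrifugal ultrafiltration unit. The unit was spun at 5000g, and all filter-unit components were counted for radioactivity to derive free fraction.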

[7] = Emergence of radiometabolites in monkey plasma in vivo; design: species or system rhesus monkey
Outline: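 Three male rhesus monkeys (11–15 kg) received i.v. bolus radioligand during four PET scans: three baseline and one pre-block (PBR ligand 3 mg/kg i.v., 24 min before). Arterial blood was drawn periodically from the femoral artery into heparin tubes and centrifuged. Plasma (1 mL) was mixed with acetonitrile (1.5 mL) and centrifuged. Supernatant was analysed by radio-HPLC for % parent and radiometabolites. Plasma concentration was expressed as %SUV.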

[8] = Stability to rat brain homogenate in vitro; format: in vitro ADME; settings: 37 °C, up to 60 min
Outline: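 Excised rat brain (1.70 g) was homogenized in 3 mL saline, spiked with 5 μCi radioligand and incubated at 37 °C. Aliquots (n = 6) were taken periodically up to 60 min into acetonitrile, centrifuged and analysed by radio-HPLC for % parent and radiometabolites. A second brain, homogenized in saline/acetonitrile before spiking, served as reference.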

[9] = format: in vitro ADME, rat; settings: 30 min
[10] = tested on: PBR; settings: cited from earlier work
[11] = LC-MS-MS search for metabolites in rat brain, urine and plasma in vivo
Outline: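 Three rats under 1.5% isoflurane received non-radioactive test compound (2.26 ± 0.76 mg) via the penile vein over 9 min, in 0.9 mL saline with 10% ethanol and Cremophor EL or Tween 80. Urethras were clamped; saline 0.1 mL was given i.v. every 30 min. Blood and urine were taken at 60 or 115 min. Brain was homogenized twice in acetonitrile/water and spun at 10,000g for 10 min. Plasma was deproteinized with acetonitrile. Samples were stored at −70 °C and analysed by LC-MS-MS.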

[12] = two rats, carrier-added, 60 min

COc1ccc(OC[18F])c(CN(C(C)=O)c2cc(F)ccc2Oc2ccccc2)c1 [[^18F]4]
defluorination [1]: rapidly defluorinated

COc1ccc(OC)c(CN(C(=O)C[18F])c2ccccc2Oc2ccccc2)c1 [[^18F]9, [^18F]N-fluoroacetyl-N-(2,5-dimethoxybenzyl)-2-phenoxyaniline]
defluorination (uptake of radioactivity into skull) ([2]; PET images 60-120 min): does not defluorinate significantly | maximal brain uptake ([2]; choroid plexus of fourth ventricle, baseline, n = 4): 371 ± 89 % SUV | proportion of brain radioactivity displaced ([2]; choroid plexus, 1 (3 mg/kg i.v.) given 60 min after [^18F]9): up to 90% | [^18F]9 as share of plasma radioactivity ([3]; rat, NCA, mass dose 0.85 μg/kg, 30 min, n = 2): 12.5% | minor radiometabolite, share of total radioactivity ([3]; second rat, NCA, mass dose 3.78 μg/kg): < 5% | minor radiometabolite, share of brain radioactivity [3, 12]: < 5% | minor radiometabolite, share of plasma radioactivity [3, 12]: < 3% | minor radiometabolite, share of urine radioactivity [3, 12]: 9.9 ± 2.2% | time radiochemically stable [4]: at least 4 h | time stable in buffer [5]: > 2 h | plasma free fraction (fP) [6]: 3.5 ± 0.2% and 1.34 ± 0.1% | time for radiometabolite to reach half of plasma radioactivity ([7]; baseline, the one monkey also studied with pre-block): 24 min | minor radiometabolite, share of total plasma radioactivity ([7]; monkey plasma, all samples except one): ≤ 4% | peak plasma concentration of unchanged [^18F]9, pre-block versus baseline ([7]; monkey, %SUV, same monkey): ~18 fold | time at which plasma is composed equally of radiometabolite and [^18F]9 ([7]; monkey, baseline experiments, n = 3): 31.1 ± 14.7 min | time at which plasma is composed equally of radiometabolite and [^18F]9 ([7]; monkey, pre-block with 1 (3 mg/kg i.v.), 3 mg/kg): 4.0 min and 4 min | minor radiometabolite, share of total plasma radioactivity ([7]; one monkey, one plasma sample at 60 min after injection): 8% | unchanged radioligand after incubation [8]: > 99.2%

O=C(C[18F])Nc1ccccc1Oc1ccccc1 [[^18F]11, [^18F]2-fluoro-N-(2-phenoxyphenyl)acetamide]
conversion into polar radiometabolite(s) ([9]; rat brain homogenate): > 99.9% | conversion into polar radiometabolite(s) ([9]; rat whole blood): > 99.9%

COc1ccc(OC)c(CN(C(=O)CF)c2ccccc2Oc2ccccc2)c1 [compound 9, N-Fluoroacetyl-N-(2,5-dimethoxybenzyl)-2-phenoxyaniline]
selectivity for PBR [10]: selective for PBR | unchanged 9 in urine by LC-MS-MS [11]: not detected | unchanged 9 in brain and plasma by LC-MS-MS ([11]; sampled at 115 min after administration): detected

Source: paper PMC2646257 (Journal of medicinal chemistry, 2009)
